# Reference: ChEMBL document CHEMBL4043061, “Potent, Selective, Allosteric Inhibition of Human Plasmin by Sulfated Non-Saccharide Glycosaminoglycan Mimetics” (J Med Chem, 2017)
# Activity calls are given as the source filed them. No cut-off for these calls is given here.
# Columns and labels:
# [1] = target: Plasminogen (Homo sapiens) (UniProt P00747); assay: Binding affinity to human plasmin assessed as loss of intrinsic tryptophan fluorescence at 250 uM by spectrofluorometric method
# [2] = target: Plasminogen (Homo sapiens) (UniProt P00747); assay: Allosteric inhibition of full length human plasmin by using chromogenic substrate spectrozyme PL preincubated for 5 mins followed by substrate addition by spectrophotometric method
# Outline: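 Inhibitor added from 0–20 mM aqueous stocks, or vehicle. After 5 min, Spectrozyme PL added (1 mM stock). Residual activity taken from initial rate of A405 rise. Logistic fit gives IC50, efficacy and Hill slope.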
# [3] = target: Plasminogen (Homo sapiens) (UniProt P00747); details: 200 uM
# [4] = target: Prothrombin (Homo sapiens) (UniProt P00734); assay: Inhibition of human thrombin by using chromogenic substrate spectrozyme TH preincubated for 5 mins followed by substrate addition by spectrophotometric method
# Outline: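 Thrombin at 6 nM final, 25 °C, in 20 mM Tris-HCl pH 7.4 with 100 mM NaCl, 2.5 mM CaCl2, 0.1% PEG8000, 0.02% Tween80. Inhibitor (0–20 mM stock) or vehicle preincubated 5 min with enzyme. Spectrozyme TH added (1.0 mM stock). Residual activity read as initial rate of A405 increase and fitted to a sigmoidal dose–response curve.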
# Homo sapiens = organism: Homo sapiens; assay: Inhibition of human chymotrypsin using chromogenic substrate spectrozyme Cty preincubated for 5 mins followed by substrate addition by spectrophotometric method
# Outline: (§1)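 Tris-HCl pH 7.4 buffer (100 mM NaCl, 2.5 mM CaCl2, 0.1% PEG8000, 0.02% Tween80) at 37 °C; factor IXa buffer also held 33% ethylene glycol. Final enzyme: factor Xa 1.09 nM, XIa 0.75 nM, XIIa 10 nM, IXa 250 nM, trypsin 0.145 µg/mL, chymotrypsin […]. Inhibitor from 0–20 mM stock, 5 min preincubation, then substrate. Initial A405 rate, sigmoidal dose–response fit.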
# [5] = target: Coagulation factor XI (Homo sapiens) (UniProt P03951); assay: Inhibition of human F11a by using chromogenic substrate S-2366 preincubated for 5 mins followed by substrate addition by spectrophotometric method; outline: as §1
# [6] = target: Coagulation factor X (Homo sapiens) (UniProt P00742); assay: Inhibition of human F10a by using chromogenic substrate spectrozyme F10a preincubated for 5 mins followed by substrate addition by spectrophotometric method; outline: as §1
# Coagulation factor X (Homo sapiens), sequence (P00742 41-179 limits assumed): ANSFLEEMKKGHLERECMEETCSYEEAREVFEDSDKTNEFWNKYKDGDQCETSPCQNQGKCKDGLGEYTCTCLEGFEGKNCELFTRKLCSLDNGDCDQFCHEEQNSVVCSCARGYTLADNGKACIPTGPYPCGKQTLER
# Coagulation factor X (Homo sapiens), sequence (P00742 235-488 limits assumed): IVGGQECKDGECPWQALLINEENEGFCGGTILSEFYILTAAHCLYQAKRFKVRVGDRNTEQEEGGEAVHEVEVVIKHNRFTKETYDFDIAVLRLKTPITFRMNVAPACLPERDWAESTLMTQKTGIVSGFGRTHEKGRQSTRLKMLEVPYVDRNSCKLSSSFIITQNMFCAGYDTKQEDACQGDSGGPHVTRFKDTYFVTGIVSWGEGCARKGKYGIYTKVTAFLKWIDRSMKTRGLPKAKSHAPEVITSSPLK
# Plasminogen (Homo sapiens), sequence (P00747 97-580 limits assumed): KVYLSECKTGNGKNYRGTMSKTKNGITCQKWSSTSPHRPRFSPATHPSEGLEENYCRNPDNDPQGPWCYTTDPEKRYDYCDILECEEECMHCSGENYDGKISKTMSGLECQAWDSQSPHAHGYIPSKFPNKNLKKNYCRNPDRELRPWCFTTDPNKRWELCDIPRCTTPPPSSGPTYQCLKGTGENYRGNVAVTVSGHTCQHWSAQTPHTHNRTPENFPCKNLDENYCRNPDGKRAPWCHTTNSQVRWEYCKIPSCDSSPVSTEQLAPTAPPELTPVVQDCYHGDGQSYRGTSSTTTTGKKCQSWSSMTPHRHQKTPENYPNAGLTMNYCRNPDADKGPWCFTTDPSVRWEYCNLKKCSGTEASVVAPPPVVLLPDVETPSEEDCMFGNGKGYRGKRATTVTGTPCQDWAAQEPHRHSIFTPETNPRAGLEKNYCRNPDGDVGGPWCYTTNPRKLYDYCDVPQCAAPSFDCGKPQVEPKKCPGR
# Plasminogen (Homo sapiens), sequence (P00747 581-810 limits assumed): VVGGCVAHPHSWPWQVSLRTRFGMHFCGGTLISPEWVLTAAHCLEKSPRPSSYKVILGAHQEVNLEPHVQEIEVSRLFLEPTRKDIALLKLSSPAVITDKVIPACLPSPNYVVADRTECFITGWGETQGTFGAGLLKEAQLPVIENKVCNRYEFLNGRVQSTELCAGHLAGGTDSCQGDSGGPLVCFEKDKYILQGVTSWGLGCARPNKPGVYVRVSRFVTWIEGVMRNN
# Coagulation factor XI (Homo sapiens), sequence (P03951 19-387 limits assumed): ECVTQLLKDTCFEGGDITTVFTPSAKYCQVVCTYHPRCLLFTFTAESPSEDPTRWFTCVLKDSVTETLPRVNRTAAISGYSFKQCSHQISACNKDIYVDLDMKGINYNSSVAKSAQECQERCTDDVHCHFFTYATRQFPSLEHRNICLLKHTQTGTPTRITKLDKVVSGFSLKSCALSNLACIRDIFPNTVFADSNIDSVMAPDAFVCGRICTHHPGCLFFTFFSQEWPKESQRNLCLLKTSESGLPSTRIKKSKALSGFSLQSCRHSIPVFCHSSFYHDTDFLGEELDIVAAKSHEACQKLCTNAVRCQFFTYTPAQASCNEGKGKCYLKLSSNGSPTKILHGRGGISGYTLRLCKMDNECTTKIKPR
# Coagulation factor XI (Homo sapiens), sequence (P03951 388-625 limits assumed): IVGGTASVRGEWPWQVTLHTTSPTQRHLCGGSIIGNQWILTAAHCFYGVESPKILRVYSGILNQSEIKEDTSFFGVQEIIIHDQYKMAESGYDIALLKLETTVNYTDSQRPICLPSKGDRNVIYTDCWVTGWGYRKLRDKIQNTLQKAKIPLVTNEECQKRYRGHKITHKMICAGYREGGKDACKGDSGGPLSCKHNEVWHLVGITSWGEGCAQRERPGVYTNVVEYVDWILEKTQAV
Efficacy [2] [%],SMILES,also measured
104,Cc1cc(COc2cc(OS(=O)(=O)O)cc3oc(-c4ccc(OS(=O)(=O)O)c(OS(=O)(=O)O)c4)c(OS(=O)(=O)O)c(=O)c23)c(C)cc1COc1cc(OS(=O)(=O)O)cc2oc(-c3ccc(OS(=O)(=O)O)c(OS(=O)(=O)O)c3)c(OS(=O)(=O)O)c(=O)c12,Activity [1]: 90%
90,O=c1c(OS(=O)(=O)O)c(-c2ccc(OS(=O)(=O)O)c(OS(=O)(=O)O)c2)oc2cc(OS(=O)(=O)O)cc(OCc3cccc(COc4cc(OS(=O)(=O)O)cc5oc(-c6ccc(OS(=O)(=O)O)c(OS(=O)(=O)O)c6)c(OS(=O)(=O)O)c(=O)c45)n3)c12,–
80,O=c1c(OS(=O)(=O)O)c(-c2ccc(OS(=O)(=O)O)c(OS(=O)(=O)O)c2)oc2cc(OS(=O)(=O)O)cc(OCc3ccc(-c4ccc(COc5cc(OS(=O)(=O)O)cc6oc(-c7ccc(OS(=O)(=O)O)c(OS(=O)(=O)O)c7)c(OS(=O)(=O)O)c(=O)c56)cc4)cc3)c12,–
94,Cc1cc(COc2cc(OS(=O)(=O)O)cc3oc(-c4ccc(OS(=O)(=O)O)cc4)cc(=O)c23)c(C)cc1COc1cc(OS(=O)(=O)O)cc2oc(-c3ccc(OS(=O)(=O)O)cc3)cc(=O)c12,Activity [1]: 108%
109,O=c1cc(-c2ccc(OS(=O)(=O)O)cc2)oc2cc(OS(=O)(=O)O)cc(OCc3ccc(COc4cc(OS(=O)(=O)O)cc5oc(-c6ccc(OS(=O)(=O)O)c(OS(=O)(=O)O)c6)c(OS(=O)(=O)O)c(=O)c45)cc3)c12,–
90,O=c1cc(-c2ccc(OS(=O)(=O)O)cc2)oc2cc(OS(=O)(=O)O)cc(OCCCCOc3cc(OS(=O)(=O)O)cc4oc(-c5ccc(OS(=O)(=O)O)cc5)cc(=O)c34)c12,–
72,O=c1c(OS(=O)(=O)O)c(-c2ccc(OS(=O)(=O)O)c(OS(=O)(=O)O)c2)oc2cc(OS(=O)(=O)O)cc(OCCCCOc3cc(OS(=O)(=O)O)cc4oc(-c5ccc(OS(=O)(=O)O)c(OS(=O)(=O)O)c5)c(OS(=O)(=O)O)c(=O)c34)c12,–

# Second part, the compound before the results:
SMILES,Efficacy [2] [%],also measured
O=c1cc(-c2ccc(OS(=O)(=O)O)cc2)oc2cc(OS(=O)(=O)O)cc(OC/C=C/COc3cc(OS(=O)(=O)O)cc4oc(-c5ccc(OS(=O)(=O)O)cc5)cc(=O)c34)c12,90,Activity [1]: 101%
O=c1cc(-c2ccc(OS(=O)(=O)O)cc2)oc2cc(OS(=O)(=O)O)cc(OCc3cccc(COc4cc(OS(=O)(=O)O)cc5oc(-c6ccc(OS(=O)(=O)O)cc6)cc(=O)c45)c3)c12,86,–
O=c1c(OS(=O)(=O)O)c(-c2ccc(OS(=O)(=O)O)c(OS(=O)(=O)O)c2)oc2cc(OS(=O)(=O)O)cc(OCc3ccc(COc4cc(OS(=O)(=O)O)cc5oc(-c6ccc(OS(=O)(=O)O)c(OS(=O)(=O)O)c6)c(OS(=O)(=O)O)c(=O)c45)cc3)c12,93 to 98,inhibition [3]: Active; Efficacy [4]: 77%; Efficacy (Homo sapiens): 92%; Efficacy [5]: 93%
O=c1cc(-c2ccc(OS(=O)(=O)O)cc2)oc2cc(OS(=O)(=O)O)cc(OCCOc3cc(OS(=O)(=O)O)cc4oc(-c5ccc(OS(=O)(=O)O)cc5)cc(=O)c34)c12,79,–
O=c1cc(-c2ccc(OS(=O)(=O)O)cc2)oc2cc(OS(=O)(=O)O)cc(OCc3ccc(COc4cc(OS(=O)(=O)O)cc5oc(-c6ccc(OS(=O)(=O)O)cc6)cc(=O)c45)cc3)c12,89,–
O=c1c(OS(=O)(=O)O)c(-c2ccc(OS(=O)(=O)O)c(OS(=O)(=O)O)c2)oc2cc(OS(=O)(=O)O)cc(OCc3cccc(COc4cc(OS(=O)(=O)O)cc5oc(-c6ccc(OS(=O)(=O)O)c(OS(=O)(=O)O)c6)c(OS(=O)(=O)O)c(=O)c45)c3)c12,107,–
O=c1cc(-c2ccc(OS(=O)(=O)O)cc2)oc2cc(OS(=O)(=O)O)cc(OCc3cccc(COc4cc(OS(=O)(=O)O)cc5oc(-c6ccc(OS(=O)(=O)O)cc6)cc(=O)c45)n3)c12,63,–
O=c1cc(-c2ccc(OS(=O)(=O)O)cc2)oc2cc(OS(=O)(=O)O)cc(OCc3ccc(-c4ccc(COc5cc(OS(=O)(=O)O)cc6oc(-c7ccc(OS(=O)(=O)O)cc7)cc(=O)c56)cc4)cc3)c12,79,–
O=c1c(O)c(-c2ccc(O)c(O)c2)oc2cc(O)cc(OCc3ccc(COc4cc(O)cc5oc(-c6ccc(O)c(O)c6)c(O)c(=O)c45)cc3)c12,111,Efficacy [6]: 104%; Efficacy [4]: 91%; Efficacy [5]: 109%
